Source: ChEMBL document CHEMBL3124806, “Imidazopyridine-fused [1,3]-diazepinones: synthesis and antiproliferative activity” (Eur J Med Chem, 2014)
The source made the active and inactive calls. The rule behind the calls is not given here.

Experiments:
LOX IMVI = test: Cytotoxicity against human LOXIMVI cells after 48 hrs by SRB assay; format: functional
Procedure, shortened: (§1)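 NCI-60 five-dose testing, 100 to 0.01 µM, under a 48 h continuous-exposure protocol. Growth estimated by SRB protein assay, read spectrophotometrically against untreated controls; IC50 derived from the dose-response.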

HOP-62 = test: Cytotoxicity against human HOP62 cells after 48 hrs by SRB assay; format: functional; details: HOP-62, 48 h; procedure, shortened: as §1
[1] = Cytotoxicity against human Hs578T cells after 48 hrs by SRB assay; format: functional; details: Hs-578T; procedure, shortened: as §1
[2] = target: Cyclin-dependent kinase 2 (Homo sapiens) (UniProt P24941); test: Inhibition of human CDK2 at 10 uM
Procedure, shortened: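 Kinase selectivity panel of 19 protein tyrosine kinases and 30 serine/threonine kinases, run by a contract lab (CEREP). Each compound was tested at a single dose of 10 μM in duplicate.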

BT-549 = test: Cytotoxicity against human BT549 cells after 48 hrs by SRB assay; format: functional; details: BT-549, 48 h; procedure, shortened: as §1
TK-10 = test: Cytotoxicity against human TK10 cells after 48 hrs by SRB assay; format: functional; details: TK-10, 48 h
Procedure, shortened: (§2)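 NCI-60 five-dose mode on the full human tumour line panel. Concentrations ran from 100 to 0.01 µM with 48 h continuous exposure. Growth was estimated by SRB protein staining against untreated controls, and IC50 values were derived from the dose–response.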

A549 = test: Cytotoxicity against human A549 cells after 48 hrs by SRB assay; format: functional; details: A549, 48 h; procedure, shortened: as §1
SK-MEL-5 = test: Cytotoxicity against human SK-MEL-5 cells after 48 hrs by SRB assay; format: functional; details: SK-MEL-5, 48 h; procedure, shortened: as §2
Malme-3M = test: Cytotoxicity against human MALME-3M cells after 48 hrs by SRB assay; format: functional; procedure, shortened: as §1
SNB-75 = test: Cytotoxicity against human SNB75 cells after 48 hrs by SRB assay; format: functional; details: SNB-75, 48 h; procedure, shortened: as §2
PC-3 = test: Cytotoxicity against human PC3 cells after 48 hrs by SRB assay; format: functional; details: PC-3, 48 h
Procedure, shortened: (§3)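 NCI-60 five-dose screen: cells exposed continuously for 48 h across 100 to 0.01 µM. Growth or viability estimated by sulforhodamine B protein staining, read spectrophotometrically against untreated controls; IC50 taken from the dose-response.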

[3] = Cytotoxicity against human NCI-ADR-RES cells after 48 hrs by SRB assay; format: functional; procedure, shortened: as §3
SN12C = test: Cytotoxicity against human SN12C cells after 48 hrs by SRB assay; format: functional; procedure, shortened: as §2
HT-29 = test: Cytotoxicity against human HT-29 cells after 48 hrs by SRB assay; format: functional; details: HT-29, 48 h; procedure, shortened: as §1
[4] = Cytotoxicity against human OVCAR4 cells after 48 hrs by SRB assay; format: functional; details: OVCAR-4, 48 h; procedure, shortened: as §3
MDA-MB-435 [5] = test: Induction of apoptosis in human MDA-MB-435 cells assessed as nuclei fragmentation at 5 uM after 20 hrs by Hoechst 33342 staining-based phase-contrast microscopy; format: functional, cell-based
MCF7 = test: Cytotoxicity against human MCF7 cells after 48 hrs by SRB assay; format: functional; details: MCF7, 48 h; procedure, shortened: as §1
HL-60(TB) = test: Cytotoxicity against human HL-60(TB) cells after 48 hrs by SRB assay; format: functional; details: HL-60, 48 h
Procedure, shortened: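 NCI-60 human tumour cell line panel; continuous 48 h exposure to five concentrations from 100 to 0.01 µM. Cell growth was read spectrophotometrically by sulforhodamine B protein staining against untreated controls, and […] was taken from the dose–response.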

M14 = test: Cytotoxicity against human M14 cells after 48 hrs by SRB assay; format: functional; details: M14, 48 h; procedure, shortened: as §1
MDA-MB-435 [6] = test: Cytotoxicity against human MDA-MB-435 cells at 5 uM after 8 hrs by MTT assay; format: functional
Procedure, shortened: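 MDA-MB-435 cells in DMEM/Ham's F12 (1:1) with 10% FCS, 37 °C, 5% CO2. Time course at a fixed 5 µM, incubated 8, 16, 24 or 48 h. Viability then read by MTT reduction (0.5 mg/mL, 4 h), formazan dissolved in EtOH/DMSO, absorbance at 540 nm, as percent living cells.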

DU-145 = test: Cytotoxicity against human DU145 cells after 48 hrs by SRB assay; format: functional; details: DU-145, 48 h; procedure, shortened: as §1
SK-MEL-2 = test: Cytotoxicity against human SK-MEL-2 cells after 48 hrs by SRB assay; format: functional; details: SK-MEL-2, 48 h; procedure, shortened: as §3
[7] = Cytotoxicity against human OVCAR5 cells after 48 hrs by SRB assay; format: functional; details: OVCAR-5, 48 h; procedure, shortened: as §3
MDA-MB-435 [8] = test: Induction of apoptosis in human MDA-MB-435 cells assessed as stretched stress action fibres at 5 uM after 20 hrs by Hoechst 33342 staining-based […] microscopy; format: functional, cell-based
Procedure, shortened: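 MDA-MB-435 cells were grown for 24 h, then treated with or without 5 μM compound for 20 h. Cells were fixed for 20 min and permeabilised with 0.2% Triton X-100 for 4 min at room temperature. Actin was stained with a mouse anti-actin antibody and an Alexa Fluor 568 anti-mouse antibody, each for 1 h at RT. Nuclei were counterstained with Hoechst 33342, and cells were imaged by confocal microscopy.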

MDA-MB-435 [9] = test: Cytotoxicity against human MDA-MB-435 cells assessed as reduction in cell growth at 1 to 10 uM after 48 hrs by MTT assay relative to untreated control; format: functional; design: scale not given: the % may be the effect or the level left
Procedure, shortened: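 Melanoma lines grown at 37 °C in humidified 5% CO2: MDA-MB-435 in DMEM/Ham's F12 1:1 with 10% FCS and antibiotics, SK-MEL-2 in RPMI-1640 with 10% FCS. Cells plated 24 h, then exposed 48 h to 100–0.01 µM (dilutions from fresh 100 µM stock in medium). MTT 0.5 mg/mL added for 4 h, crystals dissolved in EtOH/DMSO 1:1, absorbance read at 540 nm. Mean ± SD of three independent experiments.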

[10] = read-out: LC50 (the source's name)

## C[C@@H]1NC(c2ccc(Br)cc2)=Nc2nc3ccccn3c2C1=O
LOX IMVI
  GI50: 6.34 µM
  TGI: > 100 µM
LOX IMVI; [10]
  CC50: > 100 µM
HOP-62
  GI50: 5.75 µM
  TGI: > 100 µM
HOP-62; [10]
  CC50: > 100 µM
[1]
  GI50: 2.81 µM
  TGI: 52 µM
[1]; [10]
  CC50: > 100 µM
[2]
  inhibition: inactive
BT-549
  GI50: 5.49 µM
  TGI: > 100 µM
BT-549; [10]
  CC50: > 100 µM
TK-10
  GI50: 21 µM
  TGI: > 100 µM
TK-10; [10]
  CC50: > 100 µM
A549
  GI50: 6.7 µM
  TGI: > 100 µM
A549; [10]
  CC50: > 100 µM
SK-MEL-5
  GI50: 2.24 µM
  TGI: 40.5 µM
SK-MEL-5; [10]
  CC50: > 100 µM
Malme-3M
  GI50: 15.2 µM
  TGI: > 100 µM
Malme-3M; [10]
  CC50: > 100 µM
SNB-75
  GI50: 0.7 µM
  TGI: 7.06 µM
SNB-75; [10]
  CC50: > 100 µM
PC-3
  GI50: 5.7 µM
  TGI: > 100 µM
PC-3; [10]
  CC50: > 100 µM
[3]
  GI50: 7.45 µM
  TGI: > 100 µM
[3]; [10]
  CC50: > 100 µM
SN12C
  GI50: 17.6 µM
  TGI: > 100 µM
SN12C; [10]
  CC50: > 100 µM
HT-29
  GI50: 3.73 µM
  TGI: > 100 µM
HT-29; [10]
  CC50: > 100 µM
[4]
  GI50: 17.9 µM
  TGI: > 100 µM
[4]; [10]
  CC50: > 100 µM
MDA-MB-435 [5]
  Activity: Active
MCF7
  GI50: 2.99 µM
  TGI: > 100 µM
MCF7; [10]
  CC50: > 100 µM
HL-60(TB)
  GI50: 6.49 µM
  TGI: > 100 µM
HL-60(TB); [10]
  CC50: > 100 µM
M14
  GI50: 3.2 µM
  TGI: 48.2 µM
M14; [10]
  CC50: > 100 µM
MDA-MB-435 [6]
  Activity: 35%
DU-145
  GI50: 23.2 µM
  TGI: > 100 µM
DU-145; [10]
  CC50: > 100 µM
SK-MEL-2
  GI50: 15.7 µM
  TGI: > 100 µM
SK-MEL-2; [10]
  CC50: > 100 µM
[7]
  GI50: 23.5 µM
  TGI: > 100 µM
[7]; [10]
  CC50: > 100 µM

## C[C@@H]1NC(c2ccccc2)=Nc2nc3ccccn3c2C1=O
MDA-MB-435 [8]
  Activity: inactive
MDA-MB-435 [9]
  Activity: 20%
